What was measured:
[1] = Cytotoxicity against human CD4 positive T cells transduced with replication defective HIV containing GFP reporter (delta GPE) assessed as cell viability by measuring vital dye uptake incubated for 72 hrs by flow cytometric assay; assay type: toxicity, cell-based; details: for CC50 at 72 h: read-out: TC50
Procedure, shortened: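 Primary human PBMCs, CD8-depleted, PHA-L (10 ug/mL) then IL-2 activated; donor-matched mock-transduced cells plated 1×10^5/well in R10 with IL-2 (final 50 U/mL), compounds serially diluted from DMSO stocks (top 1000 nM), 72 h.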

[2] = Inhibition of Nef protein-dependent MHC-1 HLA-A2 down modulation in human CD4 positive T cells transduced with replication defective HIV containing GFP reporter (delta GPE) assessed as restoration of MHC-1 measured after 24 hrs by HLA-A2 staining based flow cytometry; assay type: cell-based, Human immunodeficiency virus, CD4+ T cell
[3] = (§1) Therapeutic ratio, ratio of IC50 for Cytotoxicity against human CD4 positive T cells transduced with replication defective HIV containing GFP reporter (delta GPE) to IC50 for Inhibition of Nef protein-dependent MHC-1 HLA-A2 down modulation in human CD4 positive T cells transduced with replication defective HIV containing GFP reporter (delta GPE); assay type: toxicity, cell-based; details: read-out: Ratio IC50
Procedure, shortened: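 Primary human CD4+ T cells (PBMC, CD8-depleted, PHA then IL-2 activated) spinoculated with VSV-G-pseudotyped ΔGPE reporter; 48 h later treated with serial dilutions in R10 + 50 U/mL IL-2, top 1000 nM.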

[4] = Inhibition of V-ATPase-dependent lysosomal acidification in human CD4 positive T cells transduced with replication defective HIV containing GFP reporter (delta GPE) assessed as fluorescence of pH-sensitive Lysotracker dye incubated for 24 hrs by flow cytometry; assay type: cell-based; details: CD4+ T cell
Procedure, shortened: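 CD8-depleted PHA/IL-2-activated primary CD4+ T cells spinoculated with VSV-G-pseudotyped HIV ΔGPE, 48 h later plated 1×10^5/well and treated 24 h with serial dilutions (top 1000 nM, final IL-2 50 U/mL).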

[5] = as §1, with “Neutralization” for “Therapeutic”, “Inhibition of V-ATPase-dependent lysosomal acidification in” for “Cytotoxicity against”
[6] = system: CD4+ T cell; details: Human immunodeficiency virus, dose 0.05-10 nM
[7] = Human immunodeficiency virus 1, CD4+ T cell, 24 h

Row | SMILES | selectivity ratio [3] | IC50 [2, 7] | Ratio IC50 [5] | other results
1 | C/C=C/C=C/[C@H]1O[C@@](O)([C@@H](C)[C@H](O)[C@H](C)[C@H]2OC(=O)/C(OC)=C/C(C)=C/[C@@H](C)[C@@H](O)[C@@H](C)C/C(C)=C/C=C/[C@@H]2OC)C[C@@H](O[C@H]2C[C@@H](O)[C@H](O)[C@@H](C)O2)[C@@H]1C |  |  |  | CC50 at 72 h [1]: 1.3 nM
2 | CO/C1=C\C(C)=C\[C@@H](C)C(=O)[C@@H](C)C/C(C)=C/C=C/[C@H](OC)[C@@H]([C@@H](C)[C@@H](O)[C@H](C)[C@@]2(O)CC(=O)[C@H](C)[C@@H](C(C)C)O2)OC1=O |  |  |  | IC50 ([2]; cd4+ t cell): > 1000 nM
3 | C/C=C/[C@H]1O[C@@](O)([C@@H](C)[C@H](O)[C@H](C)[C@H]2OC(=O)/C(OC)=C/C(C)=C/[C@@H](C)[C@@H](O)[C@@H](CC)[C@@H](O)[C@H](C)C/C(C)=C/C=C/[C@@H]2OC)C[C@@H](O[C@H]2C[C@@H](OC(C)=O)[C@H](OC(N)=O)[C@@H](C)O2)[C@@H]1C | 8.5 |  |  | 
4 | CO/C1=C\C(C)=C\[C@@H](C)C(=O)[C@@H](C)C/C(C)=C/C=C/[C@H](OC)[C@@H]([C@@H](C)[C@@H](O)[C@H](C)[C@@]2(O)C[C@@H](O)[C@H](C)[C@@H](C(C)C)O2)OC1=O |  |  |  | IC50 ([2]; cd4+ t cell): > 1000 nM
5 | CO[C@H]1/C=C/O[C@@]2(C)Oc3c(C)c(O)c4c(O)c(c(/C=N/N5CCN(C)CC5)c(O)c4c3C2=O)NC(=O)/C(C)=C\C=C\[C@H](C)[C@H](O)[C@@H](C)[C@@H](O)[C@@H](C)[C@H](OC(C)=O)[C@@H]1C [RIFAMPIN] |  | > 1000 nM |  | IC50 at 72 h [1]: > 1000 nM; IC50 [4]: > 1000 nM
6 | C/C=C/[C@H]1O[C@@](O)([C@@H](C)[C@H](O)[C@H](C)[C@H]2OC(=O)/C(OC)=C/C(C)=C/[C@@H](C)[C@@H](O)[C@@H](CC)[C@@H](OC(C)=O)[C@H](C)C/C(C)=C/C=C/[C@@H]2OC)C[C@@H](O[C@H]2C[C@@H](OC(C)=O)[C@H](OC(C)=O)[C@@H](C)O2)[C@@H]1C | 1.8 | 2.8 nM | 3.6 | 
7 | C/C=C/[C@H]1O[C@@](O)([C@@H](C)[C@H](O)[C@H](C)[C@H]2OC(=O)/C(OC)=C/C(C)=C/[C@@H](C)[C@@H](O)[C@@H](CC)[C@@H](OC(C)=O)[C@H](C)C/C(C)=C/C=C/[C@@H]2OC)C[C@@H](OC(C)=O)[C@@H]1C | 2.5 | 3.6 nM | 5.4 | 
8 | C/C=C/[C@H]1O[C@@](O)([C@@H](C)[C@H](O)[C@H](C)[C@H]2OC(=O)/C(OC)=C/C(C)=C/[C@@H](C)[C@@H](O)[C@@H](CC)[C@@H](OC(C)=O)[C@H](C)C/C(C)=C/C=C/[C@@H]2OC)C[C@@H](O[C@H]2C[C@@H](OC(C)=O)[C@H](OC(N)=O)[C@@H](C)O2)[C@@H]1C |  |  |  | inhibition [6]: Dose-Dependent Effect
9 | C/C=C/[C@H]1O[C@@](O)([C@@H](C)[C@H](O)[C@H](C)[C@H]2OC(=O)/C(OC)=C/C(C)=C/[C@@H](C)[C@@H](O)[C@@H](C)[C@@H](O)[C@H](C)C/C(C)=C/C=C/[C@@H]2OC)C[C@@H](O[C@H]2C[C@@H](OC(C)=O)[C@H](OC(N)=O)[C@@H](C)O2)[C@@H]1C | 8 | 0.66 nM | 21 | 
10 | C/C=C/[C@H]1O[C@@](O)([C@@H](C)[C@H](O)[C@H](C)[C@H]2OC(=O)/C(OC)=C/C(C)=C/[C@@H](C)[C@@H](O)[C@@H](CC)[C@@H](O)[C@H](C)C/C(C)=C/C=C/[C@@H]2OC)C[C@@H](OC(C)=O)[C@@H]1C | 5.8 | 1.2 nM | 5.6 | 
11 | C/C=C/[C@H]1O[C@@](O)([C@@H](C)[C@H](O)[C@H](C)[C@H]2OC(=O)/C(OC)=C/C(C)=C/[C@@H](C)[C@@H](O)[C@@H](CC)[C@@H](O)[C@H](C)C/C(C)=C/C=C/[C@@H]2OC)C[C@@H](O[C@H]2C[C@@H](O)[C@H](OC(N)=O)[C@@H](C)O2)[C@@H]1C |  |  |  | inhibition [6]: Dose-Dependent Effect
12 | C/C=C/[C@H]1O[C@@H]([C@@H](C)[C@H](O)[C@H](C)[C@H]2OC(=O)/C(OC)=C/C(C)=C/[C@@H](C)[C@@H](O)[C@@H](CC)[C@@H](O)[C@H](C)C/C(C)=C/C=C/[C@@H]2O)C[C@@H](O)[C@@H]1C |  | 400 nM |  | 
13 | CCCCC(=O)O[C@@H]1C[C@](O)([C@@H](C)[C@H](O)[C@H](C)[C@H]2OC(=O)/C(OC)=C/C(C)=C/[C@@H](C)[C@@H](O)[C@@H](C)C/C(C)=C/C=C/[C@@H]2OC)O[C@H](C(C)C)[C@H]1C | 1.4 | 37 nM | 1.5 | 
14 | C/C=C/[C@H]1O[C@@H]([C@@H](C)[C@H](O)[C@H](C)[C@H]2OC(=O)/C(OC)=C/C(C)=C/[C@@H](C)[C@@H](O)[C@@H](CC)[C@@H](O)[C@H](C)C/C(C)=C/C=C/[C@@H]2OC)C[C@@H](O)[C@@H]1C |  | 4.5 nM |  | 
15 | C=C/C=C/C(=O)O[C@@H]1C[C@](O)([C@@H](C)[C@H](O)[C@H](C)[C@H]2OC(=O)/C(OC)=C/C(C)=C/[C@@H](C)[C@@H](O)[C@@H](C)C/C(C)=C/C=C/[C@@H]2OC)O[C@H](C(C)C)[C@H]1C | 1.4 | 17 nM | 1.5 | 
16 | C/C=C/[C@H]1O[C@@](O)([C@@H](C)[C@H](O)[C@H](C)[C@H]2OC(=O)/C(OC)=C/C(C)=C/[C@@H](C)[C@@H](O)[C@@H](CC)[C@@H](O)[C@H](C)C/C(C)=C/C=C/[C@@H]2OC)C[C@@H](O[C@H]2C[C@@H](OC(C)=O)[C@H](OC(C)=O)[C@@H](C)O2)[C@@H]1C | 1.8 | 0.72 nM | 4.2 | 
17 | CO/C1=C\C(C)=C\[C@@H](C)[C@@H](O)[C@@H](C)C/C(C)=C/C=C/[C@H](OC)[C@@H]([C@@H](C)[C@@H](O)[C@H](C)[C@H]2C=C(O)[C@H](C)[C@@H](C(C)C)O2)OC1=O | 1.6 | 140 nM | 2.6 | 
18 | CO/C1=C\C(C)=C\[C@@H](C)[C@@H](O)[C@@H](C)C/C(C)=C/C=C/[C@H](OC)[C@@H]([C@@H](C)[C@@H](O)[C@H](C)[C@H]2C[C@@H](O)[C@H](C)[C@@H](C(C)C)O2)OC1=O | 1.4 | 34 nM | 4.1 | 
19 | CNC(=O)O[C@@H](CC(C)C)c1nc([C@H]2OC(=O)/C(C)=C/C/C(C)=C/[C@@H](O)[C@@H](C)\C=C(C)/C=C(C)\C=C\[C@@H](O)[C@H](C)[C@H](OC)/C(C)=C/C=C/[C@@H]2C)cs1 [ARCHAZOLID A] |  |  |  | IC50 ([2]; cd4+ t cell): 0.47 nM
20 | CO/C1=C\C(C)=C\[C@@H](C)[C@@H](O)[C@@H](C)C/C(C)=C/C=C/[C@H](OC)[C@@H]([C@@H](C)[C@@H](O)[C@H](C)[C@H]2C[C@@H](OC)[C@H](C)[C@@H](C(C)C)O2)OC1=O | 1.4 | 20 nM | 2.7 | 
21 | CO/C1=C\C(C)=C\[C@@H](C)[C@@H](O)[C@@H](C)C/C(C)=C/C=C/[C@H](OC)[C@@H]([C@@H](C)[C@@H](O)[C@H](C)[C@@]2(O)C[C@@H](OC(=O)c3ccccc3)[C@H](C)[C@@H](C(C)C)O2)OC1=O |  |  |  | IC50 [4]: 128 nM
22 | COc1cc2c(O)c3c(c(-c4ccc5c(c4)OCO5)c2cc1OC)C(=O)OC3 [DIPHYLLIN] |  | > 1000 nM |  | IC50 at 72 h [1]: > 1000 nM; IC50 [4]: > 1000 nM
23 | CCCCCCCCC(=O)O[C@@H]1C[C@](O)([C@@H](C)[C@H](O)[C@H](C)[C@H]2OC(=O)/C(OC)=C/C(C)=C/[C@@H](C)[C@@H](O)[C@@H](C)C/C(C)=C/C=C/[C@@H]2OC)O[C@H](C(C)C)[C@H]1C | 1.1 | 130 nM | 1.2 | 
24 | CO/C1=C\C(C)=C\[C@@H](C)[C@@H](O)[C@@H](C)C/C(C)=C/C=C/[C@H](OC)[C@@H]([C@@H](C)[C@@H](O)[C@H](C)[C@@]2(O)C[C@@H](O[C@@H]3O[C@@H](C)[C@H](O)[C@@H](O)[C@H]3OC)[C@H](C)[C@@H](C(C)C)O2)OC1=O |  |  |  | CC50 at 72 h [1]: 1.4 nM
25 | CC[C@H]1OC(=O)[C@H](C)[C@@H](O[C@@H]2O[C@H](C)C[C@H](N(C)C)[C@H]2O)[C@@H](C)C[C@@H](C)C(=O)/C=C/[C@H]1C |  | > 1000 nM |  | IC50 at 72 h [1]: > 1000 nM; IC50 [4]: > 1000 nM
26 | CC[C@H]1OC(=O)C(C)C(O)[C@@H](C)C[C@@H](C)C(=O)/C=C/[C@H]1C (some centres undefined) |  | 350 nM |  | IC50 at 72 h [1]: 140 nM; IC50 [4]: 1720 nM
27 | CO/C1=C\C(C)=C\[C@@H](C)[C@@H](O)[C@@H](C)C/C(C)=C/C=C/[C@H](OC)[C@@H]([C@@H](C)[C@@H](O)[C@H](C)[C@@]2(OC)C[C@@H](O)[C@H](C)[C@@H](C(C)C)O2)OC1=O | 1.2 | 12 nM | 2.3 | 

Reference: ChEMBL document CHEMBL5528081 (J Med Chem, 2024)
